Screening data as filed in PubChem.
GPR7 antag – blocks human GPR7 receptor signaling. GPR7-expressing cells, fluorescence antagonist assay. inhibition, % at 4.4 µM. 290,000 tested, 1.1% active; in the data active = inhibition above about 16%, passing the limit was not always enough;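 note: cells stimulated with the agonist NPW; 0% = agonist with vehicle and 100% = vehicle without agonist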
Pemphigus Ab inh – blocks pemphigus antibody binding to human desmoglein-3 | P32926 | DSG3-coupled beads, scFv-anti-DSG3-GFP binding, flow cytometry; stronger effect = lower value | binding (percent of control), % at 10 µM | 310,000 tested, 0.48% active;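 active = binding more than 3 SD below its plate's average and above zero; inconclusive = below that plate limit but binding exactly zero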;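 note: hits lower antibody fragment binding to DSG3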
Target sequence (P32926 whole entry, looked up, the tested form may be a part): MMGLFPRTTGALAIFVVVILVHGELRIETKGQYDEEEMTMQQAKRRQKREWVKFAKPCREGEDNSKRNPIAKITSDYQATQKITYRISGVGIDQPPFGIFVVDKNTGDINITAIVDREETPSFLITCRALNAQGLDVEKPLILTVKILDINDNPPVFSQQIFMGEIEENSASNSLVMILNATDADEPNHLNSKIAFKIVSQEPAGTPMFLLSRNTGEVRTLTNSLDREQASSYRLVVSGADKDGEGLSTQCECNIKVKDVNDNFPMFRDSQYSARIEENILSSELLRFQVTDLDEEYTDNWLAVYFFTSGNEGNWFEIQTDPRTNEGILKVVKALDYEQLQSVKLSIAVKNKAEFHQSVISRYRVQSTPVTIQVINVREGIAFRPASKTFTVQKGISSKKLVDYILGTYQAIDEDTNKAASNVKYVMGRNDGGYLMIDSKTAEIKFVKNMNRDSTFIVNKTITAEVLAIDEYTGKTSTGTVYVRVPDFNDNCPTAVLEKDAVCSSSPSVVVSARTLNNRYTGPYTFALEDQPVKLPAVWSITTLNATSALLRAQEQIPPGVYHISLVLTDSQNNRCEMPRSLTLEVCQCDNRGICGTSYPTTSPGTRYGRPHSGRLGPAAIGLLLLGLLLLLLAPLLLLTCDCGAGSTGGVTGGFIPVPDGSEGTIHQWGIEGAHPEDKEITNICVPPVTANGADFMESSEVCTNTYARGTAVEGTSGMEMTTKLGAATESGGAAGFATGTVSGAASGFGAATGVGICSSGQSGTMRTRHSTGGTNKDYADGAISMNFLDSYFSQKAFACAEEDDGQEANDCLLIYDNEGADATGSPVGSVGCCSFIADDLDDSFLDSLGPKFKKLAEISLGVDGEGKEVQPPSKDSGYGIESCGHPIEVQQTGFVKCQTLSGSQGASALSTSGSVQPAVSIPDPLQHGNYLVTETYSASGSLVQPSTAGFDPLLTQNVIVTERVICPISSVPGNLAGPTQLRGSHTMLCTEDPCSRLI
CHT inh – human CHT choline transport inhibition. B-score at 10 µM. 310,000 tested, 0.86% active. Q9GZV3. CHT-expressing cells, membrane potential dye, choline response; stronger effect = lower value;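 active = B-score over 3 SD under the library average, and starting fluorescence ratio not unusually high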;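 note: choline stimulus applied at its EC90 after an EC20 pre-addition; B-score computed on integrated fluorescence ratio after choline addition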
p-CIP stab down – compounds decreasing mouse p/CIP protein stability; Q05BA5; decrease of EGFP signal, % at 10 µM; F442A p/CIP-EGFP cells, EGFP fluorescence, 16 h; 290,000 tested, 0.01% active;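 active = EGFP signal decrease of at least 30% at 10 µM or well 3 SD below plate mean, unless failing retest; inactive = the rest, including hits failing retest or dose response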
T cell modulator – T cell immune modulation candidate; 2C CD8+ T cell-vesicle binding, flow cytometry; stronger effect = lower value; response (vesicle binding), % at 7 µM; 330,000 tested, 0.068% active;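 active = response, share of CD8 T cells binding vesicles, and their 90th percentile fluorescence all below set limits, cut at about 80% in these data, passing the limit was not always enough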;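 note: values below 100% mean blocked vesicle binding to the CD8+ T cells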
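Assay system: 2C TCR transgenic mouse naive CD8+ T cells, MACS-purified | Read-out: CD8+ gate FL2 mean fluorescence as % of same-row positive control | Signal: High-throughput flow cytometry with anti-B7-1 and anti-CD8 staining | Timing: Binding step 1.5 h, 37 °C, antibody labelling 20 min, ice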
CHT PAM – human CHT allosteric activation | B-score at 10 µM | CHT-expressing cells, membrane potential dye, choline EC20; stronger effect = higher value; LV-AA mutant CHT in HEK293 cells | Q9GZV3 | AID 488977 | 310,000 tested, 0.49% active;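 active = initial fluorescence not abnormally high and integrated response B-score, plate-corrected, over 3 SD above library mean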
GPR7 antag conf – human GPR7 antagonism, confirmation assay; GPR7-expressing cells, calcium fluorescence antagonist mode; 2,400 tested, 52% active; shares compounds with GPR7 antag; inhibition, % at 4.4 µM; in the data active = inhibition above about 24%;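 note: stimulated with the GPR7 agonist NPW; 0% = agonist plus vehicle and 100% = vehicle alone without agonist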
MCHR1 antagonist – MCHR1 (human) antagonism in GPR7 counter-screen; shares compounds with GPR7 antag; MCHR1-expressing cells, fluorescence antagonist assay; inhibition, % at 4.4 µM; 2,400 tested, 62% active; in the data active = inhibition above about 22%;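 note: 0% = vehicle with agonist and 100% = vehicle without agonist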
The depositor's hits bear a star; i = inactive; ? = inconclusive; . = not tested or not shown. This is a sample that favours compounds with a hit; in the whole collection about 2.3% have one here.

SMILES	GPR7 antag	Pemphigus Ab inh	CHT inh	p-CIP stab down	T cell modulator	CHT PAM	GPR7 antag conf	MCHR1 antagonist
CCN(CC)C1=CC2=CC(=C(C#N)C#N)CCC2CC1 (centres undefined)	58*	848	i	-375	256	i	91*	105*
COc1ccc(-n2c(=S)[nH]c3cc(C(=O)Nc4ccccc4OC)ccc3c2=O)c(OC)c1	31*	.	i	-9	218	i	24*	46*
CC[C@]12C(=O)N(C)C[C@H]([C@@H]3C(=O)N(C)C(=O)[C@@H]31)N2C(=O)c1ccc(C)cc1	.	102	.	.	.	.	.	.
CCN1/C(=C/c2ccc3cc(C)ccc3[n+]2CC)Sc2cc(C)ccc21	-1	111	.	-725	.	.	.	.
COc1ccccc1NS(=O)(=O)c1cccc(C(=O)NCC(c2ccco2)N2CCCC2)c1 (centres undefined)	.	100	.	.	347	.	.	.
COc1cc(NC2c3ccccc3C(=O)N2Cc2ccc3c(c2)OCO3)cc(OC)c1OC (centres undefined)	26*	101	i	-15	592	i	12	20
Cc1cc(OCC(=O)OCC(=O)N2CCCCC2)ccc1Cl	.	97	.	.	.	.	.	.
Cc1ccc2nc(C)c(CN3CCN(c4ccc([N+](=O)[O-])cc4Cl)CC3)n2c1	23*	107	i	-38	304	i	52*	52*
CN(C(=O)c1ccccc1OCc1ccc(F)cc1)c1c(N)n(Cc2ccccc2)c(=O)[nH]c1=O	.	100	.	.	.	.	.	.
C[C@H](CO)N1C[C@H](C)[C@@H](CN(C)C(=O)Nc2ccccc2)Oc2ccc(NS(=O)(=O)c3ccccc3)cc2C1=O	.	98	.	.	582	.	.	.
OC(COCc1ccc(Cl)cc1)CN1CCN(CC(O)COCc2ccc(Cl)cc2)CC1 (centres undefined)	26*	101	i	7	276	i	68*	73*
Cc1nn2c(NCCCN(C)C)c3c(nc2c1-c1ccccc1)CCCC3	30*	102	i	-7	216	i	18	23*
COc1ccc(N=C2S/C(=C\c3ccc(Cl)c([N+](=O)[O-])c3)C(=O)N2CCN(C)C)cc1	48*	106	i	-6	698	i	65*	59*
COc1ccc(OCc2nc(C#N)c(N3CCN(c4ccc(OC)cc4)CC3)o2)cc1	43*	97	.	-7	.	.	48*	50*
O=C(COc1ccc(Cl)cc1Cl)NNC(=S)NC(=O)c1ccco1	-10	94	i	-11	678	i	.	.
CCN(C(=O)Cn1cc(C(F)(F)F)ccc1=O)C1CCS(=O)(=O)C1 (centres undefined)	.	98	.	.	.	.	.	.
CCc1cccc(CC)c1NC(=O)CN(CC(=O)O)CC(=O)O	.	90	i	.	918	i	.	.
CCCSc1nnc(CSc2nc3ccccc3s2)n1-c1ccccc1	32*	104	i	-12	365	i	10	50*
Nc1nonc1C(=O)NCCNCc1c(OCc2ccccc2F)ccc2ccccc12	28*	106	i	-1	242	i	47*	69*
c1ccc(-c2ccc(CN3CCSCC3)cc2)cc1	24*	107	i	7	541	i	-2	4
COc1ccc(-c2cc(CNS(=O)(=O)c3ccc(NC(C)=O)cc3)on2)cc1	-9	.	i	-16	0.0*	i	.	.
C[C@H]1CN([C@@H](C)CO)S(=O)(=O)c2ccc(C#Cc3ccccn3)cc2O[C@@H]1CN(C)C(=O)C1CC1	.	112	.	.	.	.	.	.
COc1ccc(C(O)c2coc3ccc(O)c(CN(C)C)c23)cc1 (centres undefined)	-12	95	i	8	6.9*	i	.	.
Cc1ccc(NC(=O)Cn2c(=O)ccn(Cc3ccccc3)c2=O)cc1S(=O)(=O)N1CCOCC1	.	101	.	.	.	.	.	.
COc1cc(/C=N/NC(=O)CSCc2ccc([N+](=O)[O-])cc2)cc(OC)c1OC	22*	103	i	-29	606	i	26*	23*
CCc1ccc(OCC2c3cc(OC)c(OC)cc3CCN2C(=S)NC)cc1 (centres undefined)	36*	111	i	-4	322	i	25*	37*
